The target in data set [1] is T1, Proton-coupled folate transporter (Homo sapiens) (UniProt Q96NT5).
T1 sequence (whole entry): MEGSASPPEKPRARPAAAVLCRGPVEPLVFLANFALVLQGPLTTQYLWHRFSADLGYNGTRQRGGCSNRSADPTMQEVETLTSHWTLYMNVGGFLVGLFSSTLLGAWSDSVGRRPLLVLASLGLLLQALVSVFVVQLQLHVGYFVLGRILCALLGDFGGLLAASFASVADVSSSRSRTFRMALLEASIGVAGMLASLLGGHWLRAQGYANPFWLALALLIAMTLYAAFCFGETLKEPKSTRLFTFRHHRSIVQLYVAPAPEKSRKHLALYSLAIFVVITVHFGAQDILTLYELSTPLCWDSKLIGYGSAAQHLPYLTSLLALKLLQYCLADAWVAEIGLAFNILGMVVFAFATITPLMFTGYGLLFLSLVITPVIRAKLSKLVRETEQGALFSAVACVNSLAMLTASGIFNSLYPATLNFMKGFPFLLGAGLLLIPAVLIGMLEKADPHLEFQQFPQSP
The data set can be described thus: Binding affinity to human PCFT expressed in Chinese hamster R2/PCFT4 cells assessed as intracellular drug transport rate at 37 degC at pH 5.5 measured over 2 mins by Lineweaver-Burk plot analysis. In kind it is cell-based. In short, it runs like this:
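R2/PCFT4 CHO cells were grown as monolayers, transferred to spinner flasks, and used as suspensions (5–10 × 10⁷ cells). Uptake was quenched with ice-cold DPBS and cells were NaOH-solubilized. Results are pmol/mg protein; Kt and Vmax come from Lineweaver–Burke plots.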

Data set [2] deals with Folate receptor beta (Homo sapiens) (UniProt P14207). Description: Binding affinity to human FRbeta expressed in Chinese hamster D4 cells assessed as intracellular drug level at 50 nM at 37 degC after 1 hr. In kind it is cell-based. In short, it runs like this: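 D4 CHO cells (human FRβ) were acid-washed at pH 3.5, then given 50 nM [3H]drug in HBSS pH 7.4 at 37 °C for 60 min. A second acid wash removed surface-bound label to give the intracellular fraction. Cells were solubilised in NaOH, and values expressed as pmol/mg protein. Mean ±SEM of three experiments.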

Data set [3] has as its system IGROV-1. Description: Antiproliferative activity against human IGROV1 cells after 96 hrs by CellTiter-Blue assay. As to conditions: IGROV-1, 96 h. In kind it is functional, cell-based. In short, it runs like this:
(§1)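 IGROV1 and SKOV3 cells plated at ~2500–5000 cells/well in folate-free RPMI 1640 with 10% dialyzed FBS, antibiotics and 2 nM LCV, over a range of drug concentrations, ±200 nM folic acid in parallel. Incubated up to 96 h. Viability read by Cell Titer Blue fluorescence (ex 560/em 590 nm).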
For orientation: Resazurin is reduced to fluorescent resorufin, in cell work by metabolically active cells.

The subject of data set [4] is SK-OV-3. Description: Antiproliferative activity against human SKOV3 cells after 96 hrs by CellTiter-Blue assay in presence of 200 nM folic acid. In kind it is functional, cell-based. As to conditions: SK-OV-3, 96 h. In short, it runs like this: as §1
For data set [5], the system named is SK-OV-3. The data set can be described thus: Antiproliferative activity against human SKOV3 cells after 96 hrs by CellTiter-Blue assay. In kind it is functional, cell-based. Particulars: SK-OV-3, 96 h. In a few lines:
as §1

The next data set concerns KB. Description: Antiproliferative activity against human KB cells expressing FRalpha/PCFT/RFC assessed as cell growth inhibition after 96 hrs by CellTiter-Blue assay in presence of 200 nM folic acid. Format: functional, cell-based.
For the next data set, the system named is Mus musculus. Description: Toxicity in folate-replete diet fed NCR SCID mouse xenografted with human SKOV3 cells expressing RFC/PCFT/FRalpha assessed as body weight loss at 16 mg/kg, iv administered every 4 days on day 3, 7, 11. Format: organism-based, SK-OV-3. Particulars: in vivo, 96 h. (Xenograft models place foreign cells or tissue in a host animal.)

Another data set concerns R2. The data set can be described thus: Cytotoxicity against PCFT-null Chinese hamster R2 cells assessed as cell growth inhibition after 96 hrs by CellTiter-Blue assay. Format: cell-based, Cricetulus griseus. As to conditions: R2, 96 h.
Data set [6] deals with T2, Trifunctional purine biosynthetic protein adenosine-3 (Homo sapiens) (UniProt P22102).
T2 sequence (whole entry): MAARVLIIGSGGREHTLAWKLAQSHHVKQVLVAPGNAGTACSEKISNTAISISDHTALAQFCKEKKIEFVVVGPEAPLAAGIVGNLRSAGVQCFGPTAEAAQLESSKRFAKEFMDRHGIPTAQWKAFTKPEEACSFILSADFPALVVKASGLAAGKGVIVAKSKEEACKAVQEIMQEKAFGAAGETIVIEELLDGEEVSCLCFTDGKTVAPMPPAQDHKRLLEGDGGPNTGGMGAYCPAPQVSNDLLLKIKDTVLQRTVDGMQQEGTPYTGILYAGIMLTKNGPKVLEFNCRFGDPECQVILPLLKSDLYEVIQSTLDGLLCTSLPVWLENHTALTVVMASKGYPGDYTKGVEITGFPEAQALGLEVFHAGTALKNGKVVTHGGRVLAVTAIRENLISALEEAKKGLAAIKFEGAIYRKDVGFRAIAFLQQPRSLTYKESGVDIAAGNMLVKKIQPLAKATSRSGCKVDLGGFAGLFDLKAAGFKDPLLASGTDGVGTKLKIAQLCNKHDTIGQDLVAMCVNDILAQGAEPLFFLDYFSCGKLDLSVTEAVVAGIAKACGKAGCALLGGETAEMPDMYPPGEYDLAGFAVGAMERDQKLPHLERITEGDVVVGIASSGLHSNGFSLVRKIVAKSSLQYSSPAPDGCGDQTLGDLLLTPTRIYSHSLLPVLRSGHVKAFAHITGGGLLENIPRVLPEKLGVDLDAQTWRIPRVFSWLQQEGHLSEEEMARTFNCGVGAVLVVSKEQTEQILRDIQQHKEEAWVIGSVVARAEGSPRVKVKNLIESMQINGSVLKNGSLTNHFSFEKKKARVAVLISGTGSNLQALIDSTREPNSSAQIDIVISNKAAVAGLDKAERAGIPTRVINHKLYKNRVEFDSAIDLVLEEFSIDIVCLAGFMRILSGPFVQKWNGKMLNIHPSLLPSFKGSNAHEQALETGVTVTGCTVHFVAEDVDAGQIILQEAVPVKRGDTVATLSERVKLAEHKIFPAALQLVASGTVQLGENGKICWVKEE
The data set can be described thus: Inhibition of GARFTase in human KB cells expressing FRalpha/PCFT/RFC assessed as cell growth inhibition after 96 hrs by CellTiter-Blue assay in presence of AICA. In kind it is cell-based.

For data set [7], the system named is IGROV-1. Description: Antiproliferative activity against human IGROV1 cells after 96 hrs by CellTiter-Blue assay in presence of 200 nM folic acid. As to conditions: IGROV-1, 96 h. In kind it is functional, cell-based.
In data set [8] the test system is SK-OV-3. The data set can be described thus: Antitumor activity against human SKOV3 cells expressing RFC/PCFT/FRalpha xenografted in folate-replete diet fed NCR SCID mouse assessed as tumor growth inhibition at 16 mg/kg, iv administered every 4 days on day 3, 7, 11 measured on day 21 relative to control. In kind it is functional. In short, it runs like this: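 Ten-week-old female NCR SCID mice, fed a folate-deficient or standard folate-replete diet, were implanted subcutaneously and bilaterally with SKOV3 tumour fragments. Randomised at 5 mice/group. Dosed intravenously, 0.2 mL per injection, in 5% ethanol/1% Tween-80/0.5% NaHCO3 in water at pH 6.5, on days 3, 7 and 11. Tumours measured twice weekly and mice weighed daily. T/C taken on day 21; growth delay and log cell kill also reported.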

Another data set concerns PC43-10. The data set can be described thus: Selectivity ratio of IC50 for human RFC expressed in Chinese hamster PC43-10 cells assessed as cell growth inhibition to IC50 for human PCFT expressed in Chinese hamster R2/PCFT4 cells assessed as cell growth inhibition. Format: cell-based.

Each structure is given as a SMILES string. The source made the active and inactive calls. No cut-off for these calls is given here.

Folate receptor beta (Homo sapiens), sequence (P14207 17-230 limits assumed): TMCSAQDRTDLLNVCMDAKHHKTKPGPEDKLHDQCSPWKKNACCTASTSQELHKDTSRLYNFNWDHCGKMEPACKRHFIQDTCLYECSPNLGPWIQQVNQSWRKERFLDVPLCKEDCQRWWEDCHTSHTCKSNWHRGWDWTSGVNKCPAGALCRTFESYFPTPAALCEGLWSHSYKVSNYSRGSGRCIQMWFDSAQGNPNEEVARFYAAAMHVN

As a reminder, the IC50 is the concentration at which inhibition is half-maximal. What is called T/C is the ratio of treated to control. For `Nc1nc2[nH]c(CCCc3cc(C(=O)N[C@@H](CCC(=O)O)C(=O)O)cs3)cc2c(=O)[nH]1`, in [1], the K worked out at 0.22 µM. Moreover, the values for the Activity (in data set [2]; in the data set on Mus musculus) were 3.35 pmol/mg and “Non-toxic”, respectively. Besides, the IC50 in the data set with IGROV-1 [3] was determined as 0.00077 µM; with SK-OV-3 [4], 0.076 µM; with SK-OV-3 [5], 0.0155 µM; with KB, 0.105 µM; with R2, 0.29 µM; in the data set on IGROV-1 [7], 0.276 µM. In addition, the inhibition result in data set [6] was “inactive”. For the same compound, the T/C in the data set on SK-OV-3 [8] turned out to be 69%. Further, the Ratio IC50 in the data set with PC43-10 is 29.

Source of the values: ChEMBL document CHEMBL3627626, “6-Substituted Pyrrolo[2,3-d]pyrimidine Thienoyl Regioisomers as Targeted Antifolates for Folate Receptor α and the Proton-Coupled Folate Transporter in Human Tumors” (J Med Chem, 2015).
